Blank lines part the entries; values can stand above or below the molecule they belong to. Peptide text beside a SMILES is read from it.
How the values were obtained:
[1] = estimated; cited from earlier work
[2] = Asn-Gly isomerisation kinetics followed by time-dependent 1D 1H-NMR; type: physicochemical; settings: for k2 (Suc→β-Asp) / k3 (Suc→α-Asp) / t1/2, half-life of the Asn species: 1H-NMR time course, 50 mM Na2HPO4 buffer; for k2 (Suc→β-Asp) / k3 (Suc→α-Asp): COPASI fit; for t1/2, half-life of the Asn species: chemical stability
How it was run: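 Acetylated Asn-Gly-Xxx-Ala amide tetrapeptide (~1 mg) in 50 mM (final) Na2HPO4 with D2O and DSS/NaN3. pH set with 0.1 M HCl/NaOH. Heated samples sonicated 1 min. 1D 1H spectra at 5–120 min and beyond, until reactant fell below ~10%. COSY/TOCSY assignment. Relative integrals fitted to Asn→Suc (irreversible), Suc⇌β-Asp and Suc⇌α-Asp kinetic model.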

[3] = native versus reduced and unfolded forms; cited from earlier work

Molecule: CNC(C)=O [N-methylacetamide]
pKa, deprotonation of the amide group [1]: 18

t1/2, half-life of the Asn species ([2]; pH 7.4, 28 °C): 76.6 h | t1/2, half-life of the Asn species ([2]; pH 7.4, 37 °C): 19.1 h | t1/2, half-life of the Asn species ([2]; pH 7.4, 46 °C): 9.4 h | t1/2, half-life of the Asn species ([2]; pH 7.4, 55 °C): 3.0 h
Molecule: CC(=O)N[C@@H](CC(N)=O)C(=O)NCC(=O)N[C@@H](CCCCN)C(=O)N[C@@H](C)C(N)=O [-NGKA-] (Ac-NGKA-NH2)
k2 (Suc→β-Asp) ([2]; pH 7.4, 28 °C): 0.334 h⁻¹ | k3 (Suc→α-Asp) ([2]; pH 7.4, 28 °C): 0.174 h⁻¹ | k2 (Suc→β-Asp) ([2]; pH 7.4, 37 °C): 0.643 h⁻¹ | k3 (Suc→α-Asp) ([2]; pH 7.4, 37 °C): 0.255 h⁻¹ | k2 (Suc→β-Asp) ([2]; pH 7.4, 46 °C): 2.30 h⁻¹ | k3 (Suc→α-Asp) ([2]; pH 7.4, 46 °C): 1.150 h⁻¹ | k2 (Suc→β-Asp) ([2]; pH 7.4, 55 °C): 4.00 h⁻¹ | k3 (Suc→α-Asp) ([2]; pH 7.4, 55 °C): 0.134 h⁻¹ | activation Gibbs free energy of the rate-determining initial step (succinimide formation), ∆G‡(1) ([2]; pH 7.4, Arrhenius, slope of ln k1 vs 1/T (28-55 °C)): 20.9 kcal/mol | change in Gibbs free energy of the β-Asp formation step, ∆G‡(2) ([2]; pH 7.4, Arrhenius, slope of ln k2 vs 1/T (28-55 °C)): 20.5 kcal/mol

B1: native ribonuclease A: native ribonuclease A, compared with its reduced and unfolded forms (protein, UniProt P61823 27-150, looked up)
Ribonuclease pancreatic: KETAAAKFERQHMDSSTSAASSSNYCNQMMKSRNLTKDRCKPVNTFVHESLADVQAVCSQKNVACKNGQTNCYQSYSTMSITDCRETGSSKYPNCAYKTTQANKHIIVACEGNPYVPVHFDASV
times less prone to asparagine isomerisation than its reduced and unfolded forms [3]: ~ 30 times

Source: PMC11659308 (Communications Chemistry, 2024)
